Assay [1] relates to Rattus norvegicus. As to the kind of experiment: CNS activity in rat assessed as increase in latency to kill at 10 mg/kg, po by muricidal rat test. It counts as functional, organism-based. Further details: dose 10 mg/kg. The method, boiled down:
(§1)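 Oral dosing in rats in the septal-lesioned and muricidal assays, with a 10 mg/kg po screening dose. Active compounds were titrated down to a minimum effective dose. Vehicle controls were given on the same injection-volume basis.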

Assay [2] relates to Rattus norvegicus. Briefly: CNS activity in rat assessed as decrease in septal-lesioned-induced hyperactivity at 10 mg/kg, po by septal-lesioned rat test. It counts as functional, organism-based. Set-up: dose 10 mg/kg. The method, boiled down: as §1
Assay [3] concerns Mus musculus. Briefly: CNS activity in po dosed mouse assessed as decrease in early exploratory behavior in activity cage. Format: functional. As to conditions: read-out: MED. The method, boiled down: (§2)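 Oral dosing in mice, with a 20 mg/kg po screening dose. Active compounds were titrated down to a minimum effective dose. Vehicle controls were given on the same injection-volume basis.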

The test system of assay [4] is Rattus norvegicus. As to the kind of experiment: CNS activity in po dosed rat assessed as increase in latency to kill by muricidal rat test. It counts as functional. As to conditions: read-out: MED. The method, boiled down: as §1
Assay [5] has as its system Rattus norvegicus. Briefly: CNS activity in po dosed rat assessed as decrease in septal-lesioned-induced hyperactivity by septal-lesioned rat test. Format: functional. As to conditions: read-out: MED. In short, it runs like this: as §1
The subject of assay [6] is Mus musculus. Briefly: CNS activity in mouse assessed as decrease in early exploratory behavior in activity cage at 20 mg/kg, po. It counts as functional, organism-based. Set-up: dose 20 mg/kg. The method, boiled down: as §2

8 compounds from ChEMBL document CHEMBL3243929, “Cannabinoids. 2. Synthesis and central nervous system activities of some B-ring homocannabinoid derivatives and related lactones” (1977) can be followed below.

Active and inactive are the calls of the source. The calls are words filed in the database; no cut-off is given here.

As to `CCCCCCC(C)(C)c1cc(O)c2c(c1)OCC(C)(C)C1=C2CC(C)CC1` (centres undefined), the result in the assay with Rattus norvegicus [1] and with Rattus norvegicus [2] was inactive. In the assay on Mus musculus [3], the minimal effective dose stood at 20 mg/kg.

Take `CCCCCc1cc(O)c2c(c1)OC(C)(C)[C@@H]1CCC(C)=C[C@@H]21` [DRONABINOL]: the minimal effective dose in the assay with Rattus norvegicus [4] stood at 5 mg/kg; in the assay on Mus musculus [3] it was 10 mg/kg. Further, the outcome in the assay with Rattus norvegicus [2] was inactive.

In the case of `CCCCCCC(C)(C)c1cc(O)c2c(c1)OC(C)(C)CC1=C2CC(C)CC1` (centres undefined), the minimal effective dose in the assay on Rattus norvegicus [4] and in the assay on Mus musculus [3] was 2.5 mg/kg each time. The result in the assay with Rattus norvegicus [2] was inactive.

In the case of `CCCCCCC(C)(C)c1cc(O)c2c(c1)OC(=O)CC1=C2CC(C)CC1` (centres undefined), the minimal effective dose with Rattus norvegicus [4] and in the assay with Mus musculus [3] was 5 mg/kg throughout. Moreover, in the assay on Rattus norvegicus [2], the outcome was inactive.

Consider `CCCCCCC(C)(C)c1cc(O)c2c(c1)OCCC1=C2CC(C)CC1` (centres undefined), for which the minimal effective dose in the assay with Rattus norvegicus [4], with Rattus norvegicus [5] and with Mus musculus [3] was 1.25 mg/kg each time.

In the case of `CCCCCCC(C)(C)c1cc(O)c2c3c(c(=O)oc2c1)CCC(C)C3` (centres undefined), the result with Rattus norvegicus [1], in the assay on Rattus norvegicus [2] and in the assay on Mus musculus [6] was inactive.

On to `CCCCCCC(C)(C)c1cc(O)c2c(c1)OC(=O)C(C)(C)C1=C2CC(C)CC1` (centres undefined), for which the outcome in the assay on Rattus norvegicus [1], in the assay with Rattus norvegicus [2] and in the assay on Mus musculus [6] was inactive.

As to `CCCCCCC(C)(C)c1cc(O)c2c(c1)OC(C)(C)C1=C2CC(C)CC1` (centres undefined), the minimal effective dose was 0.62 mg/kg in the assay with Rattus norvegicus [4], 1.25 mg/kg in the assay with Rattus norvegicus [5] and 0.62 mg/kg with Mus musculus [3].
